In brackets after ≈: the same amount, converted by molar mass. Activity calls are given as the source filed them. No cut-off for these calls is given here.
Legend:
[1] = biological target: cGMP-specific 3',5'-cyclic phosphodiesterase (Homo sapiens, UniProt O76074); assay: Inhibition of human recombinant PDE5A1 using FAM-labelled cGMP as substrate after 60 mins by fluorescence polarization assay
Procedure, shortened: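 Fluorescence polarization assay, room temperature, 60 min, with 100 nM FAM-cGMP and 0.1-0.45 ng PDE5 or 22.5-250 ng PDE6. Binding agent then added for 60 min; read at ex 485/em 528 nm. Duplicates at each concentration. Activity normalized to no-compound and no-enzyme controls; IC50 from sigmoidal dose-response fit.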

[2] = Plasma concentration in mouse at 25 mg/kg, ip measured at 0.25 hrs post dose by LC/MS analysis; format: ADME, organism-based
Procedure, shortened: (§1)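 Mice given 25 mg/kg i.p., 3 animals per time point, sampled up to 2 h. Plasma taken from heparinized retro-orbital blood; brain homogenized in methanol. Both extracted with methanol plus internal standard and quantified by LC/MS against a standard curve. Half-life from single-phase exponential decay fit.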

[3] = test system: Mus musculus; assay: Elevation of cGMP levels in hippocampal slices of wild type C57Bl6 mouse at 3 mg/kg, ip administered for 30 mins followed by foot shock measured at 10 to 60 secs after shock by enzyme immunoassay relative to control; format: functional
Procedure, shortened: (§2)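 Male and female C57Bl6 mice, 2-3 months old, 20-25 g, given i.p. drug or vehicle (2% DMSO & 2% Tween). Foot shock 30 min after dosing; killed by cervical dislocation and decapitation at 10 s, 1 min or 3 min. Hippocampi snap-frozen. cGMP measured by enzyme immunoassay in duplicate and normalised to BCA protein; n=3 per group; compared with vehicle.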

[4] = test system: Mus musculus; assay: Elevation of cGMP levels in hippocampal slices of wild type C57Bl6 mouse at 10 mg/kg, ip administered for 30 mins followed by foot shock measured at 10 to 60 secs after shock by enzyme immunoassay relative to control; format: functional; procedure, shortened: as §2
[5] = test system: Hippocampus; assay: Effect on long-term residual potentiation in wild type C57Bl6 mouse hippocampal slices at 50 nM administered via bath perfusion for 10 mins prior to tetanus measured at the last 5 mins of 2 hrs recording; format: ADME, tissue-based; conditions: 0.05 µM
Procedure, shortened: (§3)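 Acute hippocampal slices from 3–4 month old APP/PS1 transgenic mice or WT littermates. Slices received 50 nM compound or vehicle through bath perfusion for 10 min before tetanus. Residual potentiation was taken as the mean over the last 5 min of a 2 h recording. Experiments were blinded, values are SEM, and groups were compared by 2-way ANOVA for repeated measures.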

[6] = test system: Mus musculus; assay: Antialzheimer activity in APP1/PS1 transgenic mouse assessed as effect on number of errors at 3 mg/kg, ip administered daily for 3 weeks by 2 day radial arm water maze test (reference value: 3); format: functional
[7] = test system: Mus musculus; assay: Antialzheimer activity in 3 to 4 months old APP1/PS1 transgenic mouse model assessed as long-term residual potentiation in hippocampal slices at 3 mg/kg, ip administered daily for 3 weeks measured at age of 6 to 7 months (reference value: 164.11 +/- 10.36%); format: functional
[8] = Drug level in mouse brain at 25 mg/kg, ip measured at 0.25 hrs post dose by LC/MS analysis; format: ADME, organism-based; conditions: read-out: Drug uptake; procedure, shortened: as §1
[9] = test system: Mus musculus; assay: Toxicity in wild type C57Bl6 mouse assessed as effect on number of errors at 3 mg/kg, ip administered daily for 3 weeks by 2 day radial arm water maze test; format: organism-based; conditions: in vivo
Procedure, shortened: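 Wild-type mice given 3 mg/kg i.p. daily for 3 weeks from age 3-4 months. Tested in 2-day radial arm water maze, with a hidden platform in one of 6 arms. Errors counted, averaged per mouse over blocks of 3 trials. Blind scoring; SEM.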

[10] = test system: Mus musculus; assay: Elevation of cGMP levels in hippocampal slices of wild type C57Bl6 mouse at 10 mg/kg, ip administered for 30 mins followed by foot shock measured at 180 secs after shock by enzyme immunoassay relative to control; format: functional; procedure, shortened: as §2
[11] = Kinetic solubility of compound in phosphate buffer after 18 hrs by turbidimetric method; format: physicochemical; conditions: read-out: Kinetic_solubility
Procedure, shortened: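 Compound serially diluted in DMSO at 100x final and diluted 100-fold into phosphate buffered saline. After 18 h at 37°C, turbidity read at 540 nm. Turbid if absorbance exceeded blank mean + 3 SD. Result is the highest concentration showing no turbidity.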

[12] = test system: Mus musculus; assay: Elevation of cGMP levels in hippocampal slices of wild type C57Bl6 mouse at 3 to 10 mg/kg, ip administered for 30 mins followed by foot shock measured at 10 to 180 secs after shock by enzyme immunoassay; format: functional, organism-based
Procedure, shortened: (§4)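 2-3 month old male and female C57Bl6 mice (20-25 g) dosed i.p. at 3 or 10 mg/kg in 2% DMSO & 2% Tween, or vehicle alone. Foot shock given 30 min later. Killed 10 s, 1 min or 3 min after shock. Hippocampi snap frozen. cGMP measured by enzyme immunoassay in duplicate and normalized to BCA protein. n=3 per group.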

[13] = test system: Mus musculus; assay: Antialzheimer activity in APP1/PS1 transgenic mouse assessed as rescue contextual memory by measuring freezing at 3 mg/kg, ip administered daily for 3 weeks by contextual fear memory test (reference value: 15%); format: functional
Procedure, shortened: (§5)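 Mice (APP/PS1 or wild-type) dosed 3 mg/kg i.p. daily for 3 weeks from age 3-4 months. Contextual fear learning scored 24 h after training as freezing (no movement except respiration) over 5 min in the training chamber. Mice tested at 3-4 months or at 6-7 months of age. Experiments blind; mean ± SEM.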

[14] = test system: Liver; assay: Half life in human liver microsomes at 1 uM measured up to 60 mins by LC-MS/MS analysis; format: ADME, microsome; conditions: 1 h
Procedure, shortened: (§6)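 Liver microsomes incubated with test compound at 1 µM final, 37°C, after a 3 min preincubation without cofactor, alongside a testosterone control. Protein precipitated; samples analyzed by LC-MS/MS with electrospray. Peak area ratio to internal standard compared with time 0 to give % remaining. Half-life from single-phase exponential decay fit.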

[15] = test system: Liver; assay: Half life in mouse liver microsomes at 1 uM measured up to 60 mins by LC-MS/MS analysis; format: ADME, microsome; conditions: 1 h; procedure, shortened: as §6
[16] = test system: Mus musculus; assay: Antialzheimer activity in 3 to 4 months old APP1/PS1 transgenic mouse assessed as effect on number of errors at 3 mg/kg, ip administered daily for 3 weeks measured at age of 6 to 7 months by 2 day radial arm water maze test (reference value: 2.5); format: functional
[17] = test system: Mus musculus; assay: Plasma half life in mouse at 25 mg/kg, ip measured at 0.25 hrs post dose by LC/MS analysis; format: ADME, organism-based; conditions: in vivo; procedure, shortened: as §1
[18] = test system: Mus musculus; assay: Toxicity in wild type C57Bl6 mouse assessed as effect on freezing at 3 mg/kg, ip administered daily for 3 weeks by contextual fear memory test; format: organism-based; conditions: in vivo, 504 h; procedure, shortened: as §5
[19] = test system: Hippocampus; assay: Antialzheimer activity in […] transgenic mouse hippocampal slices assessed as long-term residual potentiation at 50 nM administered via bath perfusion for 10 mins prior to tetanus measured at the last 5 mins of 2 hrs recording (reference value: 137.90 +/- 10.83%); format: functional; procedure, shortened: as §3
[20] = test system: Mus musculus; assay: Antialzheimer activity in 3 to 4 months old APP1/PS1 transgenic mouse assessed as effect on freezing at 3 mg/kg, ip administered daily for 3 weeks measured at age of 6 to 7 months by contextual fear memory test (reference value: 15%); format: functional; procedure, shortened: as §5
[21] = test system: Mus musculus; assay: Elevation of cGMP levels in hippocampal slices of wild type ip dosed C57Bl6 mouse administered for 30 mins followed by foot shock measured at 10 to 60 secs after shock by enzyme immunoassay; format: functional, organism-based; procedure, shortened: as §4
[22] = species: Homo sapiens; assay: Selectivity ratio of IC50 for human recombinant PDE6C to IC50 for human recombinant PDE5A1
[23] = biological target: Cone cGMP-specific 3',5'-cyclic phosphodiesterase subunit alpha' (Homo sapiens, UniProt P51160); assay: Inhibition of human recombinant PDE6C using FAM-labelled cGMP as substrate after 60 mins by fluorescence polarization assay
Chain of Cone cGMP-specific 3',5'-cyclic phosphodiesterase subunit alpha' (P51160 whole entry): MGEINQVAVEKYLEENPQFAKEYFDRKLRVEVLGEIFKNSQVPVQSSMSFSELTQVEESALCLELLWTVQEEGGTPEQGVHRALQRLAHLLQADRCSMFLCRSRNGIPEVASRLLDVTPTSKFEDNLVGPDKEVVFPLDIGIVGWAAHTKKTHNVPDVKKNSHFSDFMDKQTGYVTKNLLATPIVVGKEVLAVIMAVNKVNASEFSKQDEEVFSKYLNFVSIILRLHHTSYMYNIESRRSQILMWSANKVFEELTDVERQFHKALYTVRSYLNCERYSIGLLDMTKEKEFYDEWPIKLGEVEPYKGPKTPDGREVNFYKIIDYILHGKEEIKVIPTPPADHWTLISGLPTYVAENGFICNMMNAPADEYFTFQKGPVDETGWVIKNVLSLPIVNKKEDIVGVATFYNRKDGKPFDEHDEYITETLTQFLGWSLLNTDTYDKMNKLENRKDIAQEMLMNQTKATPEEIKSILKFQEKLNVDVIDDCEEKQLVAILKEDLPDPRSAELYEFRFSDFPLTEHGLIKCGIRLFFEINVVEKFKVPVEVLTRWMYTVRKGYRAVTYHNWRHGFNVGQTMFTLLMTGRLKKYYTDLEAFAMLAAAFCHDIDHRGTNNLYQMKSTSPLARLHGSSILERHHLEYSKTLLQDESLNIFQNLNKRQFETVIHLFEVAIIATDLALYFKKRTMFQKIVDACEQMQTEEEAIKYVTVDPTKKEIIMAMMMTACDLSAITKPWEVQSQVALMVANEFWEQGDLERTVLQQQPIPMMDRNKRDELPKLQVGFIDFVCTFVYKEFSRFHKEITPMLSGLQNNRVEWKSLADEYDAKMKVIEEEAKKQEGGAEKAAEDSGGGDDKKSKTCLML

In the case of `CC(=O)N1CCc2nc3ccc(C#N)cc3c(NCc3ccc(OC(F)(F)F)c(Cl)c3)c2C1`, the IC50 [1] is reported as 337 nM.
For `COc1ccc(CNc2c3c(nc4ccc(C#N)cc24)CCN(C)C3)cc1Cl`, the IC50 [1] was 0.59 nM.
In the case of `COc1ccc(CNc2c3c(nc4ccc(C#N)cc24)CCN(C(C)=O)C3)cc1Cl`, the concentration at 0.25 h [2] is reported as 1570 ng/mL, the “fold change (FC)” value [3] is reported as 1.5 and the “fold change (FC)” value [4] is reported as 1.7. For the same molecule, the Activity [5] was “Non-Toxic”, the Activity [6] was 1 and the Activity [7] was 226.22%. For the same molecule, the concentration at 0.25 h [8] was 492 ng/g, the Activity [9] was “Non-Toxic” and the “fold change (FC)” value [10] was 1.3. The solubility kinetic at 18 h [11] was > 500 µM, the Activity [12] was “Active” and the Activity [13] was 30%. The t1/2 [14] was 6 min, the t1/2 [15] was 3.2 min and the Activity [16] was 1. The t1/2 [17] was 64.2 min, the Activity [18] was 30% and the Activity [19] was 201.76%. The Activity [20] was 40% and the Activity [21] was “Dose-dependent effect”.
With `COc1ccc2nc3c(c(NCc4ccc(OC)c(Cl)c4)c2c1)CN(C(C)=O)CC3` the IC50 [1] was 45.2 nM.
In the case of `COc1ccc(CNc2c3c(nc4ccc(Br)cc24)CCN(C(C)=O)C3)cc1Cl`, the IC50 [1] is reported as 3.1 nM.
`CCN1CCc2nc3ccc(C#N)cc3c(NCc3ccc(OC)c(Cl)c3)c2C1` gave an IC50 [1] of 0.19 nM.
With `COc1c(F)cc(CNc2c3c(nc4ccc(C#N)cc24)CCN(C(C)=O)C3)cc1Cl` the IC50 [1] was 0.32 nM.
`CCN1Cc2nc3ccc(C#N)cc3c(NCc3ccc(OC)c(Cl)c3)c2C1=O` showed a Ratio IC50 [22] of 100, a solubility kinetic at 18 h [11] of 3.1 µM (≈ 1.26 µg/mL) and an IC50 [23] of 6.6 nM.
`CC(=O)N1CCc2nc3ccc(C#N)cc3c(NCc3ccnc(Cl)c3)c2C1` gave an IC50 [1] of 57 nM.
In the case of `CC(=O)N1CCc2nc3ccc(C#N)cc3c(NCc3ccc(F)c(Cl)c3)c2C1`, the IC50 [1] is reported as 1.5 nM.
With `COc1ccc(CNc2c(CO)cnc3c(C4CC4)cc(C#N)cc23)cc1Cl` the solubility kinetic at 18 h [11] was < 3.9 µM.

— ChEMBL document CHEMBL4017542, “Identification of a Novel 1,2,3,4-Tetrahydrobenzo[b][1,6]naphthyridine Analogue as a Potent Phosphodiesterase 5 Inhibitor with Improved Aqueous Solubility for the Treatment of Alzheimer's Disease” (J Med Chem, 2017)
